# ChEMBL document CHEMBL6071141, “In vitro and in vivo evaluation of Bombesin-MMAE conjugates for targeted tumour therapy” (Eur J Med Chem, 2024)
# Calls of active or inactive are those of the source. No cut-off for these calls is given here. Numbered stars: 1 amine (or outer) side, 2 acyl side, 3 side chain; on linkers, the order of the positions; unused ones are H or OH. Bridge positions count the residues as written; N and C are the ends. Square brackets hold non-standard residues; d marks the D form. Peptide text beside a SMILES is read from it. I, II: the chains in the order shown. * marks the point of attachment. Hexanoyl(6-succinimido-3yl) = O=C1CC([*:1])C(=O)N1CCCCCC(=O)[*:2]; Trp(3a,7a-dihydro) = N[C@@H](CC1=CNC2C=CC=CC12)C(=O)O; Dolaproine = CO[C@@H]([C@@H]1CCCN1)[C@@H](C)C(=O)O; Dil = CC[C@H](C)[C@H](NC)[C@@H](CC(=O)O)OC; PABC = O=C(OCc1ccc(N[*:1])cc1)[*:2]; X3 = C[C@@H](N*)[C@@H](O)c1ccccc1; Cit = NC(=O)NCCC[C@H](N)C(=O)O; PEG4 = NCCOCCOCCOCCOCCC(=O)O; NMeV = CN[C@H](C(=O)O)C(C)C; Nle = CCCC[C@H](N)C(=O)O
# Legend:
# [1] = system: PC-3; assay: Antitumor activity against human PC-3 cells xenografted in mouse assessed as reduction in tumour size at 0.5 mg/kg, ip administered upto 23 days relative to control; format: functional; set-up: scale not given: the % may be the effect or the level left; details: time <= 23 day
# Method in brief: (§1)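 Chronic study in mice bearing subcutaneous PC-3 tumours. Dosing began 8 days after cell inoculation, at a mean tumour volume of 93 mm³. Seven per group, randomized. Four i.p. doses (0.1 mL) on days 8, 11, 16 and 23 of 0.5 mg/kg MMAE-content, in 5 % DMSO in water for injection; controls got solvent. Tumour volume by calliper, V = ab²×π/6.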
# [2] = biological target: T1, Gastrin-releasing peptide receptor (Homo sapiens, UniProt P30550); assay: Displacement of 125 I- [Tyr4] from bombesin receptor 2 in human MDA-MB-231 cells assessed as inhibition by radioligand displacement assay; format: cell-based
# T1 sequence (P30550 whole entry): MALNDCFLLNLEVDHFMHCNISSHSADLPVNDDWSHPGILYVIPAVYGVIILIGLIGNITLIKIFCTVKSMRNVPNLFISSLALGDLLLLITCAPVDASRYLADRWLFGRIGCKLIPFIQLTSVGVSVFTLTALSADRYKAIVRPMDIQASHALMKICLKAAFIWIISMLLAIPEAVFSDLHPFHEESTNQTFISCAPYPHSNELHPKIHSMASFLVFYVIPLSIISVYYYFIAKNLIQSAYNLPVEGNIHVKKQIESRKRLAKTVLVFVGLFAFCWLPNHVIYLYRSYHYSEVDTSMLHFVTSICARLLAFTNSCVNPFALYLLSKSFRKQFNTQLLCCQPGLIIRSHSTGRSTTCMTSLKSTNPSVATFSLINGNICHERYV
# Method in brief: (§2)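 Competition binding on membrane preparations from PC-3 or MDA-MB-231 cells against ¹²⁵I-[Tyr⁴]-bombesin, with conjugates at 10 μM–10 pM. IC50 was taken as the concentration giving 50 % inhibition of tracer binding.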
# [3] = Metabolic stability in human plasma assessed as half life at 5 uM measured upto 24 hrs by LC-HRMS analysis; format: ADME, cell-free
# Method in brief: (§3)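 Conjugates at 5 μM were incubated in human or mouse plasma at 37 °C, in duplicate. Samples were taken at t0, 0.25, 0.5, 1, 2, 4 and 24 h and quenched with 1 % formic acid in MeCN (2× volume). After centrifugation (14000 rpm, 4 °C), supernatants were diluted 1:1 with water and analysed by LC-HRMS.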
# [4] = Cytotoxicity against human PC-3 cells assessed as inhibition of cell growth incubated with compound for 72 hrs followed by further incubated for 72 hrs (single treatment) by CellTiter 96 aqueous assay; format: toxicity, cell-based
# Method in brief: (§4)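 PC-3 or MDA-MB-231 cells were treated the day after seeding with serial dilutions, from 2000 nM for conjugates and 100 nM for MMAE, for 72 h. Then the assay was stopped, or run 72 h more after a medium change (single) or re-treatment (double). Controls got 0.05 % DMSO. Read-out was MTS absorbance at 490 nm after 90 min. IC50 by non-linear regression; ≥2 experiments, triplicates.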
# [5] = Cytotoxicity against human MDA-MB-231 cells assessed as inhibition of cell growth incubated with compound for 72 hrs followed by further incubated for 72 hrs (single treatment) by CellTiter 96 aqueous assay; format: toxicity, cell-based; method in brief: as §4
# [6] = system: PC-3; assay: Antitumor activity against human PC-3 cells xenografted in mouse assessed as reduction in tumour volume relative to control; format: functional; set-up: scale not given: the % may be the effect or the level left
# Method in brief: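 Acute study in mice bearing subcutaneous PC-3 tumours. Single i.p. dose (0.1 mL) 9 days after inoculation, at a mean tumour volume of 62 mm³. Eight per group, randomized. Conjugates at 2 mg/kg MMAE-content, free MMAE at 1 mg/kg, in 5 % DMSO in water; solvent controls. Calliper volume V = ab²×π/6. Sacrifice at 20 % weight loss or 2000 mm³.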
# [7] = biological target: T1, Gastrin-releasing peptide receptor; assay: Displacement of 125 I- [Tyr4] from bombesin receptor 2 in human PC-3 cells assessed as inhibition by radioligand displacement assay; format: cell-based; method in brief: as §2
# [8] = Cytotoxicity against human cells MDA-MB-231 assessed as inhibition of cell growth incubated for 72 hrs by CellTiter 96 aqueous assay; format: toxicity, cell-based; details: MDA-MB-231 cells; method in brief: as §4
# [9] = system: PC-3; assay: Antitumor activity against human PC-3 cells xenografted in mouse assessed as inhibition in tumour growth at 0.5 mg/kg, ip administered upto 23 days; format: functional, organism-based; details: time <= 23.0 day; method in brief: as §1
# [10] = Cytotoxicity against human PC-3 cells assessed as inhibition of cell growth incubated for 72 hrs and followed by treated with compound continued incubation for further 72 hrs (double treatment) after retreatment of compound by CellTiter 96 aqueous assay; format: toxicity, cell-based; method in brief: as §4
# [11] = system: PC-3; assay: Antitumor activity against human PC-3 cells xenografted with mouse assessed as median survival days at 2 mg/kg, ip (reference value: 33 days)
# [12] = Toxicity in mouse xenografted with human PC-3 cells assessed as body weight loss at 1 mg/kg, ip administered relative to control; format: organism-based; details: in vivo, 2 mg/kg, in the assay text read “2 mg/kg” for “1 mg/kg”
# Method in brief: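 Toxicity in mice bearing subcutaneous PC-3 tumours after a single i.p. dose 9 days post-inoculation. Free drug at 1 mg/kg, conjugates at 2 mg/kg MMAE-content, in 5 % DMSO in water; solvent controls; eight per group. Body weight followed periodically. Endpoint at 20 % weight loss; behaviour (activity, coat, stool, paleness) also scored.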
# [13] = system: PC-3; assay: Antitumor activity against human PC-3 cells xenografted in mouse assessed as reduction in tumour weight at 0.5 mg/kg, ip administered upto 23 days relative to control; format: functional; set-up: scale not given: the % may be the effect or the level left; details: time <= 23 day
# [14] = Biodistribution in mouse xenografted with human PC-3 cells assessed as tumour environment incubated for 24 hrs by LC-HRMS; format: ADME, organism-based, Neoplasm; details: in vivo
# Method in brief: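 Mice bearing PC-3 xenografts received a single 2 mg/kg i.p. dose. Blood, tumour, liver, kidneys, heart, lungs and pancreas were collected at 1, 6 and 24 h and pooled per group. Tissues were homogenised in water (1:2 w/v) and centrifuged. Released MMAE was measured by LC-HRMS and expressed as %ID/g (n = 3).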
# [15] = Cytotoxicity against human PC-3 cells assessed as inhibition of cell growth incubated for 72 hrs by CellTiter 96 aqueous assay; format: toxicity, cell-based; method in brief: as §4
# [16] = Cytotoxicity against human MDA-MB-231 cells assessed as inhibition of cell growth incubated for 72 hrs and followed by treated with compound continued incubation for further 72 hrs (double treatment) after retreatment of compound by CellTiter 96 aqueous assay; format: toxicity, cell-based; method in brief: as §4
# [17] = Metabolic stability in mouse plasma assessed as half life at 5 uM measured upto 24 hrs by LC-HRMS analysis; format: ADME, cell-free; method in brief: as §3
half-life at 5 µM [17] [min],SMILES,Activity [1] [%],IC50 [2] [nM],half-life at 5 µM [3] [h],IC50 at 144 h [4] [nM],IC50 at 144 h [5] [nM],Activity [6] [%],IC50 [7] [nM],IC50 at 72 h [8] [nM],Activity [9],IC50 at 144 h [10] [nM],Survival [11] [days],Activity [12] [%],Activity [13] [%],Drug uptake [14],IC50 at 72 h [15] [nM],IC50 at 144 h [16] [nM]
–,CC[C@H](C)[C@@H]([C@@H](CC(=O)N1CCC[C@H]1[C@H](OC)[C@@H](C)C(=O)N[C@H](C)[C@@H](O)c1ccccc1)OC)N(C)C(=O)[C@@H](NC(=O)[C@H](C(C)C)N(C)C(=O)OCc1ccc(NC(=O)[C@H](CCCNC(N)=O)NC(=O)[C@@H](NC(=O)[C@H](CCC(=O)O)NC(=O)CCCCCN2C(=O)CC(SC[C@H](NC(C)=O)C(=O)NCCOCCOCCOCCOCCC(=O)N[C@H](Cc3ccccc3)C(=O)N[C@@H](CCC(N)=O)C(=O)N[C@@H](CC3=CNC4C=CC=CC34)C(=O)N[C@@H](C)C(=O)N[C@H](C(=O)NCC(=O)N[C@@H](Cc3c[nH]cn3)C(=O)N[C@@H](CC(C)C)[C@@H](O)CC(=O)N[C@@H](CC(C)C)C(N)=O)C(C)C)C2=O)C(C)C)cc1)C(C)C (some centres not stated),59.8,69.5,4.6,4.8,42.3,65.2,59.4,526,Active,3.5,49,< 20,41.6,Active,29.6,43.3
–,"CCCC[C@H](NC(=O)[C@H](CC(C)C)NC(=O)[C@H](Cc1c[nH]cn1)NC(=O)CNC(=O)[C@@H](NC(=O)[C@H](C)NC(=O)[C@H](CC1=CNC2C=CC=CC12)NC(=O)[C@H](CCC(N)=O)NC(=O)[C@H](CC(N)=O)NC(=O)CCOCCOCCOCCOCCNC(=O)[C@H](CSC1CC(=O)N(CCCCCC(=O)N[C@@H](CCC(=O)O)C(=O)NCC(=O)N[C@@H](CCCNC(N)=O)C(=O)Nc2ccc(COC(=O)N(C)[C@H](C(=O)N[C@H](C(=O)N(C)[C@@H]([C@@H](C)CC)[C@@H](CC(=O)N3CCC[C@H]3[C@H](OC)[C@@H](C)C(=O)N[C@H](C)[C@@H](O)c3ccccc3)OC)C(C)C)C(C)C)cc2)C1=O)NC(C)=O)C(C)C)C(N)=O (some centres not stated) (I: Ac-C[PEG4]NQ[Trp(3a,7a-dihydro)]AVGHL[Nle]-NH2 / II: EG[Cit][PABC][NMeV]V[Dil][Dolaproine]-X3; linker I:1-II:N via Hexanoyl(6-succinimido-3yl))",–,79.3,–,248,270,–,83.2,1260,–,200,–,–,–,–,830,217
7.2,CC[C@H](C)[C@@H]([C@@H](CC(=O)N1CCC[C@H]1[C@H](OC)[C@@H](C)C(=O)N[C@H](C)[C@@H](O)c1ccccc1)OC)N(C)C(=O)[C@@H](NC(=O)[C@H](C(C)C)N(C)C(=O)OCc1ccc(NC(=O)[C@H](CCCNC(N)=O)NC(=O)[C@@H](NC(=O)CCCCCN2C(=O)CC(SC[C@H](NC(C)=O)C(=O)N[C@H](Cc3ccccc3)C(=O)N[C@@H](CCC(N)=O)C(=O)N[C@@H](Cc3c[nH]c4ccccc34)C(=O)N[C@@H](C)C(=O)N[C@H](C(=O)NCC(=O)N[C@@H](Cc3c[nH]cn3)C(=O)N[C@@H](CC(C)C)[C@@H](O)CC(=O)N[C@@H](CC(C)C)C(N)=O)C(C)C)C2=O)C(C)C)cc1)C(C)C (some centres not stated),–,–,8.2,101,202,–,–,888,–,92.1,–,–,–,–,718,155
